Laboratory results from ChEMBL document CHEMBL5058577, “EUbOPEN Chemogenomics Library 2 (Multiplex)” (2022).

System: U2OS
Test: Multiplex assay against U2OS
Assay type: toxicity, cell-based
Settings: human
Summary of the method: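 Live cells were stained at seeding with Hoechst33342, BioTracker Green Microtubule Cytoskeleton Dye, MitoTracker Red and Annexin V Alexa Fluor 680. Following compound addition, they were imaged on a CQ1 microscope at 37°C and 5% CO2 and gated by CellPathfinder machine learning into Hoechst high-intensity objects or normal cells, with normal cells split into healthy, pyknosed or fragmented nuclei and pyknosed cells into mitotic or apoptotic. Tubulin, mitochondrial-mass and membrane-permeability phenotypes are per cents of healthy-nucleus cells.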

[1] = 12 h, 1 µM, compound concentration 1 uM, replicate 1
[2] = 12 h, 1 µM, compound concentration 1 uM, replicate 2
[3] = 12 h, 10 µM, compound concentration 10 uM, replicate 1
[4] = 12 h, 10 µM, compound concentration 10 uM, replicate 2
[5] = 24 h, 1 µM, compound concentration 1 uM, replicate 1
[6] = 24 h, 1 µM, compound concentration 1 uM, replicate 2
[7] = 24 h, 10 µM, compound concentration 10 uM, replicate 1
[8] = 24 h, 10 µM, compound concentration 10 uM, replicate 2
[9] = 48 h, 1 µM, compound concentration 1 uM, replicate 1
[10] = 48 h, 1 µM, compound concentration 1 uM, replicate 2
[11] = 48 h, 10 µM, compound concentration 10 uM, replicate 1
[12] = 48 h, 10 µM, compound concentration 10 uM, replicate 2

CCc1nn2c(C)cc(C)nc2c1Cc1ccc(-c2nnc(C3CCNCC3)o2)cc1
Population Apoptotic (%) [1]: 42%
Population Fragmented Nuclei (%) [1]: 28%
Population Healthy Nuclei (%) [1]: 60%
Population Hoechst High Intensity Objects (%) [1]: 3%
Population Membrane Permeable-Phenotype (%) [1]: 12%
Population Mitochondria Different-Phenotype (%) [1]: 10%
Population Mitotic Cells (%) [1]: 57%
Population Normal (%) [1]: 96%
Population Pyknosed Nuclei (%) [1]: 10%
Population Tubulin-Different-Phenotype (%) [1]: 11%
Total Cell Count [1]: 251
Population Apoptotic (%) [2]: 85%
Population Fragmented Nuclei (%) [2]: 9%
Population Healthy Nuclei (%) [2]: 84%
Population Hoechst High Intensity Objects (%) [2]: 2%
Population Membrane Permeable-Phenotype (%) [2]: 14%
Population Mitochondria Different-Phenotype (%) [2]: 17%
Population Mitotic Cells (%) [2]: 14%
Population Normal (%) [2]: 97%
Population Pyknosed Nuclei (%) [2]: 6%
Population Tubulin-Different-Phenotype (%) [2]: 4%
Total Cell Count [2]: 110
Population Apoptotic (%) [3]: 68%
Population Fragmented Nuclei (%) [3]: 24%
Population Healthy Nuclei (%) [3]: 55%
Population Hoechst High Intensity Objects (%) [3]: 5%
Population Membrane Permeable-Phenotype (%) [3]: 26%
Population Mitochondria Different-Phenotype (%) [3]: 43%
Population Mitotic Cells (%) [3]: 31%
Population Normal (%) [3]: 94%
Population Pyknosed Nuclei (%) [3]: 20%
Population Tubulin-Different-Phenotype (%) [3]: 28%
Total Cell Count [3]: 214
Population Apoptotic (%) [4]: 77%
Population Fragmented Nuclei (%) [4]: 8%
Population Healthy Nuclei (%) [4]: 76%
Population Hoechst High Intensity Objects (%) [4]: 2%
Population Membrane Permeable-Phenotype (%) [4]: 30%
Population Mitochondria Different-Phenotype (%) [4]: 62%
Population Mitotic Cells (%) [4]: 22%
Population Normal (%) [4]: 97%
Population Pyknosed Nuclei (%) [4]: 14%
Population Tubulin-Different-Phenotype (%) [4]: 44%
Total Cell Count [4]: 129
Population Apoptotic (%) [5]: 80%
Population Fragmented Nuclei (%) [5]: 26%
Population Healthy Nuclei (%) [5]: 63%
Population Hoechst High Intensity Objects (%) [5]: 2%
Population Membrane Permeable-Phenotype (%) [5]: 4%
Population Mitochondria Different-Phenotype (%) [5]: 6%
Population Mitotic Cells (%) [5]: 20%
Population Normal (%) [5]: 97%
Population Pyknosed Nuclei (%) [5]: 10%
Population Tubulin-Different-Phenotype (%) [5]: 3%
Total Cell Count [5]: 296
Population Apoptotic (%) [6]: 87%
Population Fragmented Nuclei (%) [6]: 13%
Population Healthy Nuclei (%) [6]: 80%
Population Hoechst High Intensity Objects (%) [6]: 3%
Population Membrane Permeable-Phenotype (%) [6]: 7%
Population Mitochondria Different-Phenotype (%) [6]: 12%
Population Mitotic Cells (%) [6]: 12%
Population Normal (%) [6]: 96%
Population Pyknosed Nuclei (%) [6]: 6%
Total Cell Count [6]: 130
Population Apoptotic (%) [7]: 77%
Population Fragmented Nuclei (%) [7]: 24%
Population Healthy Nuclei (%) [7]: 55%
Population Hoechst High Intensity Objects (%) [7]: 3%
Population Membrane Permeable-Phenotype (%) [7]: 9%
Population Mitochondria Different-Phenotype (%) [7]: 40%
Population Mitotic Cells (%) [7]: 22%
Population Normal (%) [7]: 96%
Population Pyknosed Nuclei (%) [7]: 19%
Population Tubulin-Different-Phenotype (%) [7]: 7%
Total Cell Count [7]: 236
Population Apoptotic (%) [8]: 71%
Population Fragmented Nuclei (%) [8]: 15%
Population Healthy Nuclei (%) [8]: 71%
Population Membrane Permeable-Phenotype (%) [8]: 16%
Population Mitochondria Different-Phenotype (%) [8]: 61%
Population Mitotic Cells (%) [8]: 28%
Population Pyknosed Nuclei (%) [8]: 13%
Population Tubulin-Different-Phenotype (%) [8]: 28%
Total Cell Count [8]: 163
Population Apoptotic (%) [9]: 90%
Population Fragmented Nuclei (%) [9]: 17%
Population Healthy Nuclei (%) [9]: 71%
Population Hoechst High Intensity Objects (%) [9]: 2%
Population Membrane Permeable-Phenotype (%) [9]: 6%
Population Mitochondria Different-Phenotype (%) [9]: 2%
Population Mitotic Cells (%) [9]: 10%
Population Normal (%) [9]: 97%
Population Pyknosed Nuclei (%) [9]: 10%
Population Tubulin-Different-Phenotype (%) [9]: 4%
Total Cell Count [9]: 376
Population Apoptotic (%) [10]: 85%
Population Fragmented Nuclei (%) [10]: 12%
Population Healthy Nuclei (%) [10]: 72%
Population Membrane Permeable-Phenotype (%) [10]: 7%
Population Mitochondria Different-Phenotype (%) [10]: 6%
Population Mitotic Cells (%) [10]: 14%
Population Pyknosed Nuclei (%) [10]: 14%
Total Cell Count [10]: 187
Population Apoptotic (%) [11]: 82%
Population Fragmented Nuclei (%) [11]: 24%
Population Healthy Nuclei (%) [11]: 55%
Population Hoechst High Intensity Objects (%) [11]: 2%
Population Membrane Permeable-Phenotype (%) [11]: 10%
Population Mitochondria Different-Phenotype (%) [11]: 29%
Population Mitotic Cells (%) [11]: 17%
Population Normal (%) [11]: 97%
Population Pyknosed Nuclei (%) [11]: 19%
Population Tubulin-Different-Phenotype (%) [11]: 3%
Total Cell Count [11]: 290
Population Apoptotic (%) [12]: 75%
Population Fragmented Nuclei (%) [12]: 12%
Population Healthy Nuclei (%) [12]: 71%
Population Membrane Permeable-Phenotype (%) [12]: 22%
Population Mitochondria Different-Phenotype (%) [12]: 31%
Population Mitotic Cells (%) [12]: 24%
Population Pyknosed Nuclei (%) [12]: 15%
Population Tubulin-Different-Phenotype (%) [12]: 18%
Total Cell Count [12]: 219
